# Assay results as given in ChEMBL document CHEMBL2346534, “Design, synthesis and in vitro anti-proliferative activity of 4,6-quinazolinediamines as potent EGFR-TK inhibitors” (Eur J Med Chem, 2013).
# Key:
# CAKI-1 = assay: Cytotoxicity against human Caki1 cells assessed as cell growth at 10^-5 M after 48 hrs by SRB assay; type: functional; settings: CAKI-1, 48 h, read-out: Activity
# Outline: (§1)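 NCI 60 single-dose screen at 10^-5 M. Cells in RPMI 1640 with 5% FBS and 2 mM L-glutamine, preincubated 24 h at 37 °C/5% CO2. Drug from DMSO stock, then 48 h exposure. TCA fixation, SRB staining, absorbance at 515 nm. Result given as percent growth of treated cells relative to untreated control.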
# UACC-62 = assay: Cytotoxicity against human UACC62 cells assessed as cell growth at 10^-5 M after 48 hrs by SRB assay; type: functional; settings: UACC-62, 48 h, read-out: Activity
# Outline: (§2)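 NCI primary single-dose screen at 10^-5 M. Cells grown in RPMI 1640 with 5% FBS and 2 mM L-glutamine, given 24 h before drug addition, then 48 h exposure at 37 °C, 5% CO2. Cells TCA-fixed, stained with SRB, read at 515 nm. Reported as percent growth of treated cells relative to untreated controls.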
# SNB-75 = assay: Cytotoxicity against human SNB75 cells assessed as cell growth at 10^-5 M after 48 hrs by SRB assay; type: functional; settings: SNB-75, 48 h, read-out: Activity
# Outline: (§3)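 NCI 60-panel single-dose primary screen at 10^-5 M. Cells are grown in RPMI 1640 with 5% FBS and 2 mM L-glutamine and preincubated 24 h at 37 °C. Drug exposure is 48 h. Cells are TCA-fixed, stained with SRB and absorbance is read at 515 nm. Results are reported as percent growth of treated cells versus untreated controls, corrected using time-zero plates.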
# SF-539 = assay: Cytotoxicity against human SF539 cells assessed as cell growth at 10^-5 M after 48 hrs by SRB assay; type: functional; settings: SF-539, 48 h, read-out: Activity; outline: as §3
# RXF 393 = assay: Cytotoxicity against human RXF393 cells assessed as cell growth at 10^-5 M after 48 hrs by SRB assay; type: functional; settings: RXF 393, 48 h, read-out: Activity; outline: as §3
# MDA-MB-231 = assay: Cytotoxicity against human MDA-MB-231 cells assessed as cell growth at 10^-5 M after 48 hrs by SRB assay; type: functional; settings: MDA-MB-231, 48 h, read-out: Activity; outline: as §1
# KM12 = assay: Cytotoxicity against human KM12 cells assessed as cell growth at 10^-5 M after 48 hrs by SRB assay; type: functional; settings: KM12, 48 h, read-out: Activity; outline: as §1
# CCRF-CEM = assay: Cytotoxicity against human CCRF-CEM cells assessed as cell growth at 10^-5 M after 48 hrs by SRB assay; type: functional; settings: read-out: Activity; outline: as §1
# ACHN = assay: Cytotoxicity against human ACHN cells assessed as cell growth at 10^-5 M after 48 hrs by SRB assay; type: functional; settings: read-out: Activity; outline: as §1
# HCT-116 = assay: Cytotoxicity against human HCT116 cells assessed as cell growth at 10^-5 M after 48 hrs by SRB assay; type: functional; settings: HCT-116, 48 h, read-out: Activity; outline: as §1
# BT-549 = assay: Cytotoxicity against human BT549 cells assessed as cell growth at 10^-5 M after 48 hrs by SRB assay; type: functional; settings: BT-549, 48 h, read-out: Activity; outline: as §1
# Malme-3M = assay: Cytotoxicity against human MALME-3M cells assessed as cell growth at 10^-5 M after 48 hrs by SRB assay; type: functional; settings: read-out: Activity; outline: as §1
# [1] = biological target: Epidermal growth factor receptor (Homo sapiens, UniProt P00533); settings: at 10 µM;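 further: EGFR tyrosine kinase activity on a poly(Glu,Tyr) substrate, read out by Kinase-Glo Plus luminescence after a 40 min reaction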
# UO-31 = assay: Cytotoxicity against human UO31 cells assessed as cell growth at 10^-5 M after 48 hrs by SRB assay; type: functional; settings: UO-31, 48 h, read-out: Activity; outline: as §2
# HCT-15 = assay: Cytotoxicity against human HCT15 cells assessed as cell growth at 10^-5 M after 48 hrs by SRB assay; type: functional; settings: HCT-15, 48 h, read-out: Activity; outline: as §1
# SK-MEL-2 = assay: Cytotoxicity against human SK-MEL-2 cells assessed as cell growth at 10^-5 M after 48 hrs by SRB assay; type: functional; settings: SK-MEL-2, 48 h, read-out: Activity; outline: as §3
# MCF7 = assay: Cytotoxicity against human MCF7 cells assessed as cell growth at 10^-5 M after 48 hrs by SRB assay; type: functional; settings: MCF7, 48 h, read-out: Activity; outline: as §1
# PC-3 = assay: Cytotoxicity against human PC3 cells assessed as cell growth at 10^-5 M after 48 hrs by SRB assay; type: functional; settings: PC-3, 48 h, read-out: Activity; outline: as §3
# MOLT-4 = assay: Cytotoxicity against human MOLT4 cells assessed as cell growth at 10^-5 M after 48 hrs by SRB assay; type: functional; settings: MOLT-4, 48 h, read-out: Activity; outline: as §3
# HOP-92 = assay: Cytotoxicity against human HOP92 cells assessed as cell growth at 10^-5 M after 48 hrs by SRB assay; type: functional; settings: HOP-92, 48 h, read-out: Activity; outline: as §1
# COLO 205 = assay: Cytotoxicity against human COLO205 cells assessed as cell growth at 10^-5 M after 48 hrs by SRB assay; type: functional; settings: COLO 205, 48 h, read-out: Activity; outline: as §1
# MDA-MB-435 = assay: Cytotoxicity against human MDA-MB-435 cells assessed as cell growth at 10^-5 M after 48 hrs by SRB assay; type: functional; settings: MDA-MB-435, 48 h, read-out: Activity; outline: as §1
# IGROV-1 = assay: Cytotoxicity against human IGROV1 cells assessed as cell growth at 10^-5 M after 48 hrs by SRB assay; type: functional; settings: IGROV-1, 48 h, read-out: Activity; outline: as §1
# NCI-H322M = assay: Cytotoxicity against human NCI-H322M cells assessed as cell growth at 10^-5 M after 48 hrs by SRB assay; type: functional; settings: read-out: Activity; outline: as §3
# Hs-578T = assay: Cytotoxicity against human Hs578T cells assessed as cell growth at 10^-5 M after 48 hrs by SRB assay; type: functional; settings: read-out: Activity; outline: as §1
# NCI-H23 = assay: Cytotoxicity against human NCI-H23 cells assessed as cell growth at 10^-5 M after 48 hrs by SRB assay; type: functional; settings: NCI-H23, 48 h, read-out: Activity; outline: as §3
# HCC 2998 = assay: Cytotoxicity against human HCC2998 cells assessed as cell growth at 10^-5 M after 48 hrs by SRB assay; type: functional; settings: HCC 2998, 48 h, read-out: Activity; outline: as §1
# T47D = assay: Cytotoxicity against human T47D cells assessed as cell growth at 10^-5 M after 48 hrs by SRB assay; type: functional; settings: read-out: Activity; outline: as §2
# NCI-H460 = assay: Cytotoxicity against human NCI-H460 cells assessed as cell growth at 10^-5 M after 48 hrs by SRB assay; type: functional; settings: NCI-H460, 48 h, read-out: Activity; outline: as §3
# UACC-257 = assay: Cytotoxicity against human UACC257 cells assessed as cell growth at 10^-5 M after 48 hrs by SRB assay; type: functional; settings: UACC-257, 48 h, read-out: Activity; outline: as §2
# [2] = Cytotoxicity against human NCI-ADR-RES cells assessed as cell growth at 10^-5 M after 48 hrs by SRB assay; type: functional; settings: read-out: Activity; outline: as §3
# Sequence of Epidermal growth factor receptor (P00533 whole entry): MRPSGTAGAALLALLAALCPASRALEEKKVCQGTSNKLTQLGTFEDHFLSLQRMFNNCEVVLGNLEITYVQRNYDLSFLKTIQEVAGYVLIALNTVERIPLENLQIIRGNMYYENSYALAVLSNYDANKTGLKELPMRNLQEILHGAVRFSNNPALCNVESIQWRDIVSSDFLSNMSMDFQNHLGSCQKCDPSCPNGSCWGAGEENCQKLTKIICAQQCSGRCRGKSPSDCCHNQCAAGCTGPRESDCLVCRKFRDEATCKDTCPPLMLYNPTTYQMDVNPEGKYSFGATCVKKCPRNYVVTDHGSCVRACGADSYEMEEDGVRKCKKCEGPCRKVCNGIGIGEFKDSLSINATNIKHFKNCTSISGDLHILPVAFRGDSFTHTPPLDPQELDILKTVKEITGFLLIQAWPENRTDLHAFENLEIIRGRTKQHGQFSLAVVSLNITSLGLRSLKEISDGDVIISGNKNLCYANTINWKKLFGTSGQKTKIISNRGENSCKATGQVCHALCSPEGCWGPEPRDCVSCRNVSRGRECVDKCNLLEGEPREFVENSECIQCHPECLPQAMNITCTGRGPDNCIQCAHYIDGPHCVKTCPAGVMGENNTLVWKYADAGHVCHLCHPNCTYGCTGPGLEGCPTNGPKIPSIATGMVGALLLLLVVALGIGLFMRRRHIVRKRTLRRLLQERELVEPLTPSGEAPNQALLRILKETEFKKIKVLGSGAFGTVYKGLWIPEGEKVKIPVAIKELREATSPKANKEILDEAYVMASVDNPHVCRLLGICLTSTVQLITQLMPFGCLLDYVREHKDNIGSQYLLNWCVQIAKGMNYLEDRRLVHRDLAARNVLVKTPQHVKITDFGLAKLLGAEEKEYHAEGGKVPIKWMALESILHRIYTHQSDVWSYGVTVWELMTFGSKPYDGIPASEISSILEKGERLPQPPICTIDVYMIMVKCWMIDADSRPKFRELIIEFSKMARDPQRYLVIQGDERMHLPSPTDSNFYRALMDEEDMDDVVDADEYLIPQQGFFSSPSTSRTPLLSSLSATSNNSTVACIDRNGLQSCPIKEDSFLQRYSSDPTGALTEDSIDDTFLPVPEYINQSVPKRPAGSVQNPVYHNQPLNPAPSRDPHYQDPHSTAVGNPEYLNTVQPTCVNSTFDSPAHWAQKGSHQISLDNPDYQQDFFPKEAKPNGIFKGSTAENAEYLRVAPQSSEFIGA
SMILES,growth at 10 µM (CAKI-1) [%],growth at 10 µM (UACC-62) [%],growth at 10 µM (SNB-75) [%],growth at 10 µM (SF-539) [%],growth at 10 µM (RXF 393) [%],growth at 10 µM (MDA-MB-231) [%],growth at 10 µM (KM12) [%],growth at 10 µM (CCRF-CEM) [%],growth at 10 µM (ACHN) [%],growth at 10 µM (HCT-116) [%],growth at 10 µM (BT-549) [%],growth at 10 µM (Malme-3M) [%],inhibition [1] [%],growth at 10 µM (UO-31) [%],growth at 10 µM (HCT-15) [%],growth at 10 µM (MCF7) [%],growth at 10 µM (PC-3) [%],growth at 10 µM (MOLT-4) [%],growth at 10 µM (COLO 205) [%],growth at 10 µM (MDA-MB-435) [%],other results
CCOC(=O)/C(C#N)=C\Nc1ccc2ncnc(Nc3ccc(Cl)cc3Cl)c2c1,39,90,91.3,92.7,77,85.2,79.1,70.9,62.9,92.9,89.6,140,92,42,92.7,87.6,59.3,58.8,108,75.7,growth at 10 µM (SK-MEL-2): 110%; growth at 10 µM (HOP-92): 56.5%; growth at 10 µM (IGROV-1): 55%; growth at 10 µM (NCI-H322M): 75.7%; growth at 10 µM (Hs-578T): 75.5%; growth at 10 µM (NCI-H23): 99.5%; growth at 10 µM (HCC 2998): 119%; growth at 10 µM (T47D): 58.6%; growth at 10 µM (NCI-H460): 84.8%; growth at 10 µM (UACC-257): 97.2%; growth at 10 µM [2]: 85.4%
NC(=O)Nc1ccc2ncnc(Nc3ccc(Cl)cc3)c2c1,40.1,87.9,95,95.7,93.7,89.3,98.5,96,47.4,96.4,92.4,117,100,58,93.1,86.5,79,71.2,101,97.8,growth at 10 µM (SK-MEL-2): 127%; growth at 10 µM (HOP-92): 74.2%; growth at 10 µM (IGROV-1): 61%; growth at 10 µM (NCI-H322M): 18%; growth at 10 µM (Hs-578T): 87.8%; growth at 10 µM (NCI-H23): 100%; growth at 10 µM (HCC 2998): 97.9%; growth at 10 µM (T47D): 61.6%; growth at 10 µM (NCI-H460): 88%; growth at 10 µM (UACC-257): 100%; growth at 10 µM [2]: 88.7%
NC(=O)Nc1ccc2ncnc(Nc3cccc(O)c3)c2c1,84.8,105,102,109,111,104,96.1,108,103,109,108,121,100,80.1,108,97.3,102,98.8,94.7,101,growth at 10 µM (HOP-92): 78%; growth at 10 µM (IGROV-1): 107%; growth at 10 µM (NCI-H322M): 83.5%; growth at 10 µM (Hs-578T): 105%; growth at 10 µM (NCI-H23): 100%; growth at 10 µM (HCC 2998): 102%; growth at 10 µM (T47D): 76.6%; growth at 10 µM (NCI-H460): 108%; growth at 10 µM (UACC-257): 99.8%; growth at 10 µM [2]: 96.8%
CCOC(=O)/C(C#N)=C\Nc1ccc2ncnc(Nc3ccccc3Cl)c2c1,45,107,87.2,111,91.7,86.9,88.5,93.1,68.7,113,112,156,94,66.7,99,110,98.8,86.2,110,100,growth at 10 µM (SK-MEL-2): 106%; growth at 10 µM (HOP-92): 70.4%; growth at 10 µM (IGROV-1): 79.7%; growth at 10 µM (NCI-H322M): 47%; growth at 10 µM (Hs-578T): 91%; growth at 10 µM (NCI-H23): 103%; growth at 10 µM (HCC 2998): 117%; growth at 10 µM (T47D): 77.6%; growth at 10 µM (NCI-H460): 98.7%; growth at 10 µM (UACC-257): 120%; growth at 10 µM [2]: 99.6%
CCOC(=O)/C(C#N)=C\Nc1ccc2ncnc(Nc3ccc(Cl)cc3)c2c1,32.6,103,86.3,103,83.2,93.1,74,50.1,51.2,84.5,76.1,142,100,43,84.9,111,60.6,50.1,102,70.5,growth at 10 µM (SK-MEL-2): 105%; growth at 10 µM (IGROV-1): 52.4%; growth at 10 µM (NCI-H322M): 22.6%; growth at 10 µM (Hs-578T): 89.3%; growth at 10 µM (NCI-H23): 92.5%; growth at 10 µM (HCC 2998): 101%; growth at 10 µM (T47D): 72.7%; growth at 10 µM (NCI-H460): 70%; growth at 10 µM (UACC-257): 108%; growth at 10 µM [2]: 72%
C#Cc1cccc(Nc2ncnc3ccc(N/C=C(\C#N)C(=O)OCC)cc23)c1,56.1,104,92.5,97.8,92.9,97.2,98.1,103,63.1,103,99.6,119,95,58.6,94.2,96.8,91.4,87.5,104,92,growth at 10 µM (SK-MEL-2): 123%; growth at 10 µM (HOP-92): 90.3%; growth at 10 µM (IGROV-1): 77.4%; growth at 10 µM (NCI-H322M): 52.3%; growth at 10 µM (Hs-578T): 103%; growth at 10 µM (NCI-H23): 98.2%; growth at 10 µM (HCC 2998): 102%; growth at 10 µM (T47D): 73.4%; growth at 10 µM (NCI-H460): 100%; growth at 10 µM (UACC-257): 99.8%; growth at 10 µM [2]: 100%
